Among the data in ChEMBL document CHEMBL1143199, “Discovery and SAR of hydrazide antagonists of the pituitary adenylate cyclase-activating polypeptide (PACAP) receptor type 1 (PAC1-R)” (Bioorg Med Chem Lett, 2008) are Ki, Activity and Kb values, retold here.

Assay [1] deals with T1, Pituitary adenylate cyclase-activating polypeptide type I receptor (Homo sapiens, UniProt P41586). In words: Displacement of [125I]PACAP27 from PAC1R expressed in HEK293f cells. Type of assay: cell-based. A digest of the protocol: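 Membranes from HEK293f cells expressing PAC1R (5 lg protein) incubated with 0.2 nM ¹²⁵I-PACAP27 in 50 mM Tris–HCl pH 7.4, 5 mM MgCl₂, 20 min at 37 °C; nonspecific binding with 300 nM unlabeled PACAP38. Terminated by filtration through PEI-soaked GF/B filters, three ice-cold buffer washes, radioactivity counted; Ki reported.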
Background: In a radioligand displacement assay an active substance lowers the binding of a labelled ligand.

In assay [2] the target is T1, Pituitary adenylate cyclase-activating polypeptide type I receptor. Nature of the assay: Displacement of [125I]PACAP27 from PAC1R expressed in HEK293f cells at 3 uM. Type of assay: cell-based.
Target sequence in this assay (P41586 21-468 limits assumed): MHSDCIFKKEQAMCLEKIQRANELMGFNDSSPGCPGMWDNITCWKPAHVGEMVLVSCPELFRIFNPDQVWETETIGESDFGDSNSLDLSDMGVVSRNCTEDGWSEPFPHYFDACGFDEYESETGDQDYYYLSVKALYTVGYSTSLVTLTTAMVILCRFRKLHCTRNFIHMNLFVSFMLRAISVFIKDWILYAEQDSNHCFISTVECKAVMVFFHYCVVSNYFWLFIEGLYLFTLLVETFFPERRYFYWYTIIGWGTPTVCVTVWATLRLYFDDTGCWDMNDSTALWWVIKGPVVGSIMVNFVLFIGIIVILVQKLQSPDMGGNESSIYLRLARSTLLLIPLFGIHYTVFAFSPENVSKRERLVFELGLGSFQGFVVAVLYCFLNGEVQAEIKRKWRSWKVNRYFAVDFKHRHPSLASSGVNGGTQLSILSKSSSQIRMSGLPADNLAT
Assay [3] deals with T2, Pituitary adenylate cyclase-activating polypeptide type I receptor (Rattus norvegicus) (UniProt P32215).
T2 sequence (whole entry): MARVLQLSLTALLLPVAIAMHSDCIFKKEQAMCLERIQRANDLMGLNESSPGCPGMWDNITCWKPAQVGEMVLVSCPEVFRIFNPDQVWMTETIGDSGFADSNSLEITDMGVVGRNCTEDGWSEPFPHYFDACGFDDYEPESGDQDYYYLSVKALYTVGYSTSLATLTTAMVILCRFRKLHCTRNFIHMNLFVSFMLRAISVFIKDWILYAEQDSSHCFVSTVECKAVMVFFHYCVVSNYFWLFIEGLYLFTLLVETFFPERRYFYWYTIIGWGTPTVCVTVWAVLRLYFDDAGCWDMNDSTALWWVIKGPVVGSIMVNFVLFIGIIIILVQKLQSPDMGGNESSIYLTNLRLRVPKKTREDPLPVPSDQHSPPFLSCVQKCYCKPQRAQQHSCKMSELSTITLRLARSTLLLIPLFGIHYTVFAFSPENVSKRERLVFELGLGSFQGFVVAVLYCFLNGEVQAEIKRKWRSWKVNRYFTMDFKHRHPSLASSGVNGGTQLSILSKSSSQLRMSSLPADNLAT
In words: Antagonist activity at PAC1R in rat AR42J cells assessed as PACAP-induced calcium mobilization by FLIPR assay. The assay is classed as functional, cell-based. The following applies: AR-42J. The procedure, abridged: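 Cells loaded with Fluo-4AM for 2 h, preincubated with compounds 30 min at room temperature, then challenged with 2 nM PACAP-27; intracellular calcium changes monitored by FLIPR; Kb calculated.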
On the technique in general: Calcium assays in cells follow changes in intracellular calcium, usually with a dye or a luminescent sensor.

What is called Ki is a measure of affinity in units of concentration, obtained from inhibition or displacement. Lower therefore signals a stronger hold on the target. The term Kb denotes the equilibrium dissociation constant of an antagonist, usually derived from a functional assay.

The structures appear in SMILES notation. Active and inactive are the calls of the source. The rule behind the calls is not given here.

In turn, `COc1cc(/C=N/NC(=O)c2ccc(O)c(Cl)c2)cc(OC)c1OCc1ccccc1` displayed a Ki in assay [1] of 185 nM.

In the case of `O=C(N/N=C/c1ccc(OCc2ccccc2)cc1)c1ccc(O)c(Cl)c1`, the inhibition constant (Ki) in assay [1] was 522 nM. In turn, `COc1cc(CNNC(=O)c2ccc(O)c(Cl)c2)cc(OC)c1OCc1ccc(C(C)C)cc1` gave an Activity in assay [2] of 46%. Still for that read-out and setting: under `COc1cc(C(=O)NNC(=O)c2ccc(O)c(Cl)c2)cc(OC)c1OCc1ccc(C(C)C)cc1` stands 40%. With `COc1cc(/C=N/NC(=O)c2ccc(O)c(Cl)c2)cc(OC)c1OCc1ccc(C(C)C)cc1`, the Ki in assay [1] was 56 nM. For the same compound, the Kb in assay [3] worked out at 200 nM. `COc1cc(/C=N/NC(=O)c2ccc(O)c(Cl)c2)cc(OC)c1OCc1ccc(NC(C)=O)cc1` displayed an Activity in assay [2] of 43%. `COc1cc(/C=N/NC(=O)c2ccc(O)c(Cl)c2)ccc1OCc1ccc(C(C)C)cc1`: the outcome in assay [1] was inactive. As to `O=C(N/N=C/c1cccc2c1ccn2Cc1ccccc1)c1ccc(O)c(Cl)c1`, the Activity in assay [2] came out at 55%. For the compound `COc1cc(/C=N/NC(=O)c2ccc(O)c(Cl)c2)ccc1OCc1ccc(C(F)(F)F)cc1`, the Activity in assay [2] worked out at 50%. In assay [1], `O=C(N/N=C/c1cccc(OCc2cccc(C(F)(F)F)c2)c1)c1ccc(O)c(Cl)c1` displayed a Ki of 554 nM. With `O=C(N/N=C/c1ccc(OCc2cccc(C(F)(F)F)c2)cc1)c1ccc(O)c(Cl)c1`, affinity in assay [1] was put at a Ki of 537 nM. Still for that read-out and setting: under `O=C(N/N=C/c1cccc(COc2cccc(C(F)(F)F)c2)c1)c1ccc(O)c(Cl)c1` stands 274 nM.

For the compound `COc1cc(/C=N/NC(=O)c2ccc(O)c(Cl)c2)cc(OC)c1OCc1cccc(C(F)(F)F)c1`, the inhibition constant Ki in assay [1] worked out at 204 nM. On the same count and under the same terms, under `O=C(N/N=C/c1cccc2c1ccn2Cc1cccc(C(F)(F)F)c1)c1ccc(O)c(Cl)c1` stands 85 nM; under `O=C(N/N=C/c1cccc(COc2ccc(C(F)(F)F)cc2)c1)c1ccc(O)c(Cl)c1`, 241 nM. Same read-out and setting: under `COc1cc(/C=N/NC(=O)c2ccc(O)c(Cl)c2)cc(OCc2c(C)c(C)cc(C)c2C)c1OC` stands 167 nM. Consider `COc1cc(/C=N/NC(=O)c2ccc(O)c(Cl)c2)ccc1OCc1cccc(C(F)(F)F)c1`, for which, in assay [1], the Ki came out at 404 nM.

On to `COc1cc(/C=N/NC(=O)c2ccc(O)c(Cl)c2)ccc1OCc1ccc(NC(C)=O)cc1`, for which the Activity in assay [2] worked out at 34%. Turning to `COc1cc(-c2nnc(-c3ccc(O)c(Cl)c3)s2)cc(OC)c1OCc1ccc(C(C)C)cc1`, the result in assay [1] was inactive. The same measure, in the same setting: under `CC(=O)Nc1ccc(COc2ccc(/C=N/NC(=O)c3ccc(O)c(Cl)c3)cc2)cc1` stands “inactive”. In turn, `COc1cc(C(=O)N/N=C/c2cc(OC)c(OCc3ccc(C(C)C)cc3)c(OC)c2)ccc1O` gave an Activity in assay [2] of 44%.

Turning to `COc1cc(/C=N/NC(=O)c2ccc(O)c(Cl)c2)cc(OC)c1OCc1ccc(C(F)(F)F)cc1`, the affinity in assay [1], expressed as Ki, was 140 nM. Turning to `COc1cc(/C=N/NC(=O)c2cccc(Cl)c2)cc(OC)c1OCc1ccc(C(C)C)cc1`, in assay [1], the outcome was inactive. The compound `O=C(N/N=C/c1cccc2c1ccn2Cc1ccc(OCc2ccccc2)cc1)c1ccc(O)c(Cl)c1` yielded an Activity in assay [2] of 51%. Turning to `COc1cc(/C=N/NC(=O)c2ccc(O)c(Cl)c2)cc(OCc2cccc(C(F)(F)F)c2)c1OC`, the outcome in assay [1] was inactive. The same measure, in the same setting: under `COc1cc(-c2nnc(-c3ccc(O)c(Cl)c3)o2)cc(OC)c1OCc1ccc(C(C)C)cc1` stands “inactive”. For `CNC(=O)c1ccc(COc2ccc(/C=N/NC(=O)c3ccc(O)c(Cl)c3)cc2OC)cc1`, in assay [2], the Activity was 36%.

Turning to `O=C(N/N=C/c1ccc(COc2ccccc2)cc1)c1ccc(O)c(Cl)c1`, the Activity in assay [2] is 41%. Compound `COc1cc(/C=N/NC(=O)c2ccc(O)c(Cl)c2)cc(OCc2ccc(C(C)C)cc2)c1OC` displayed a Ki in assay [1] of 152 nM. Compound `O=C(N/N=C/c1ccc(OCc2ccc(C(F)(F)F)cc2)cc1)c1ccc(O)c(Cl)c1` came in with an Activity in assay [2] of 43%.

As for `COc1cc(/C=N/NC(=O)c2ccc(O)cc2)cc(OC)c1OCc1ccc(C(C)C)cc1`, in assay [2], the Activity turned out to be 22%. Turning to `COc1cc(/C=N/NC(=O)c2ccc3[nH]ncc3c2)cc(OC)c1OCc1ccc(C(C)C)cc1`, in assay [1], the result was inactive.
